{"source": "ChEMBL document CHEMBL4818997", "about": "“Synthesis and structure-activity studies of novel anhydrohexitol-based Leucyl-tRNA synthetase inhibitors” (Eur J Med Chem, 2021)", "key": {"Candida albicans": {"tested_on": "Candida albicans", "assay": "Antifungal activity against Candida albicans at 64 uM measured after 17 hrs by resazurin based flourimetric assay", "assay_type": "functional, organism-based", "procedure,_shortened": "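Compounds were 4-fold serially diluted in RPMI with 1% DMSO background, from 64.0 µM down to 3.9×10^-3 µM. Miconazole 0.25 µM served as positive control.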"}, "Escherichia coli [1]": {"tested_on": "Escherichia coli", "assay": "Antibacterial activity against Escherichia coli ATCC8739 at 64 uM measured after 17 hrs by resazurin based flourimetric assay", "assay_type": "functional, organism-based", "procedure,_shortened": "(§1)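 Bacteria grown in Mueller Hinton broth at 37 °C, inoculum 5×10^3 CFU/ml. […] After 17 h, resazurin was added for 1/2 h and fluorescence read (ex 550/em 590 nm). Results are % growth reduction versus untreated and medium-only wells.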"}, "[2]": {"tested_on": "Mycobacterium tuberculosis", "assay": "Antibacterial activity against Mycobacterium tuberculosis H37Ra […] assessed as inhibition of bacterial growth at 128 uM measured after 17 hrs by resazurin based flourimetric assay", "assay_type": "functional", "procedure,_shortened": "(§2)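 M. tuberculosis H37Ra cultured in 7H9 + 10% OADC at 37 °C. Compounds serially pre-diluted 2-fold in DMSO, then diluted in water, final DMSO <1%, top concentration 128 µM. Inoculum 5×10^3 CFU/ml. After 17 h, resazurin added, 1/2 h at 37 °C, fluorescence read (ex 550/em 590 nm). Growth expressed as % reduction versus untreated and medium controls; IC50 derived.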"}, "Staphylococcus aureus [3]": {"tested_on": "Staphylococcus aureus", "assay": "Antibacterial activity against Staphylococcus aureus ATCC6538 at 64 uM measured after 17 hrs by resazurin based flourimetric assay", "assay_type": "functional, organism-based", "procedure,_shortened": "as §1"}, "Leucine--tRNA ligase": {"biological_target": "Leucine--tRNA ligase (Escherichia coli (strain K12), UniProt P07813)", "sequence (P07813 whole entry)": "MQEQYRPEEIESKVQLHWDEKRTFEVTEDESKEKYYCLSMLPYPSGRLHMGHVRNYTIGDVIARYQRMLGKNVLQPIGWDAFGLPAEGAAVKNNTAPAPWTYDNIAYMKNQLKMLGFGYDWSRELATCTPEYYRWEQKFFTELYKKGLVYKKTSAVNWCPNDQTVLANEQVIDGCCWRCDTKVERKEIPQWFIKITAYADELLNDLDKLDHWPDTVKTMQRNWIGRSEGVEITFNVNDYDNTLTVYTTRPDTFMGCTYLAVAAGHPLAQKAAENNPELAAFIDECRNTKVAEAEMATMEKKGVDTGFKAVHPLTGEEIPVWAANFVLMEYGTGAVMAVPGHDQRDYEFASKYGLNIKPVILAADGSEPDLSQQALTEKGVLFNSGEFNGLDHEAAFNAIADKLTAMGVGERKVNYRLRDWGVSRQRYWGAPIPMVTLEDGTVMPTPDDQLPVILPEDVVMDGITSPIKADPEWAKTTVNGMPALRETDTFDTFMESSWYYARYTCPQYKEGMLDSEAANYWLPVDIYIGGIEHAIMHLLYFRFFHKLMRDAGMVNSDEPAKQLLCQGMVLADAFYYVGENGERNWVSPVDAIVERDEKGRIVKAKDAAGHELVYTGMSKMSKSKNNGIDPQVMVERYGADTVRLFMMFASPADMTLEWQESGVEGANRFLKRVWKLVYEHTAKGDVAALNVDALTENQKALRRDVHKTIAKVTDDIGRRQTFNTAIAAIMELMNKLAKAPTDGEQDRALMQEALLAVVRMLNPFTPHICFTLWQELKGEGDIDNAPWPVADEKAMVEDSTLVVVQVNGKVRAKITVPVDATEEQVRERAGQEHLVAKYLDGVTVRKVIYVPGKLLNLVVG", "assay": "Inhibition of recombinant Escherichia coli LeuRS assessed as inhibition of 14C-radiolabelled leucine transfer to tRNA leucine preincubated for 10 mins followed by addition of ATP and measured after 4 mins by Scintillation counting method", "details": "read-out: Ki(app)"}, "Staphylococcus aureus [4]": {"tested_on": "Staphylococcus aureus", "assay": "Antibacterial activity against Staphylococcus aureus ATCC6538 assessed as inhibition of bacterial growth measured after 17 hrs by resazurin based flourimetric assay", "assay_type": "functional, organism-based", "details": "ATCC6538, 17 h", "procedure,_shortened": "as §1"}, "Escherichia coli [5]": {"tested_on": "Escherichia coli", "assay": "Antibacterial activity against Escherichia coli ATCC8739 assessed as inhibition of bacterial growth measured after 17 hrs by resazurin based flourimetric assay", "assay_type": "functional, organism-based", "details": "ATCC8739, ATCC 8739, 17 h", "procedure,_shortened": "as §1"}, "[6]": {"tested_on": "Mycobacterium tuberculosis", "assay": "Antibacterial activity against Mycobacterium tuberculosis H37Ra […] assessed as inhibition of bacterial growth measured after 17 hrs by resazurin based flourimetric assay", "assay_type": "functional, organism-based", "procedure,_shortened": "as §2"}}, "note": "Activity calls are given as the source filed them. The rule behind the calls is not given here."}
{"smiles": "CC(C)C[C@H](N)C(=O)NS(=O)(=O)OC[C@H]1OC[C@@H](CCCn2cc(CCc3ccccc3)nn2)[C@H](O)[C@@H]1O", "values": [{"measurement": "Activity", "setting": "Candida albicans", "value": "inactive"}, {"measurement": "Activity", "setting": "Escherichia coli [1]", "value": "inactive"}, {"measurement": "inhibition at 128 µM", "setting": "[2]", "value": 38.2, "unit": "%"}, {"measurement": "Activity", "setting": "Staphylococcus aureus [3]", "value": "inactive"}, {"measurement": "Ki", "setting": "Leucine--tRNA ligase", "value": 108, "unit": "nM"}]}
{"smiles": "CC(C)C[C@H](N)C(=O)NS(=O)(=O)OC[C@H]1OC[C@@H](CCCn2cc(CCCCO)nn2)[C@H](O)[C@@H]1O", "values": [{"measurement": "Activity", "setting": "Candida albicans", "value": "inactive"}, {"measurement": "Activity", "setting": "Escherichia coli [1]", "value": "inactive"}, {"measurement": "inhibition at 128 µM", "setting": "[2]", "value": 23.2, "unit": "%"}, {"measurement": "Activity", "setting": "Staphylococcus aureus [3]", "value": "inactive"}, {"measurement": "Ki", "setting": "Leucine--tRNA ligase", "value": 388, "unit": "nM"}]}
{"smiles": "C[C@H]1c2cccc(O)c2C(=O)C2=C(O)[C@]3(O)C(=O)C(C(N)=O)=C(O)[C@@H](N(C)C)[C@@H]3[C@@H](O)[C@@H]21", "note": "[DOXYCYCLINE]", "values": [{"measurement": "IC50", "setting": "Staphylococcus aureus [4]", "value": 110, "unit": "nM"}, {"measurement": "IC50", "setting": "Escherichia coli [5]", "value": 730, "unit": "nM"}]}
{"smiles": "CC(C)C[C@H](N)C(=O)NS(=O)(=O)OC[C@H]1OC[C@@H](CCCn2cc(CN)nn2)[C@H](O)[C@@H]1O", "values": [{"measurement": "Activity", "setting": "Candida albicans", "value": "inactive"}, {"measurement": "Activity", "setting": "Escherichia coli [1]", "value": "inactive"}, {"measurement": "inhibition at 128 µM", "setting": "[2]", "value": 9.44, "unit": "%"}, {"measurement": "Activity", "setting": "Staphylococcus aureus [3]", "value": "inactive"}, {"measurement": "Ki", "setting": "Leucine--tRNA ligase", "value": 2970, "unit": "nM"}]}
{"smiles": "CC(C)C[C@H](N)C(=O)NS(=O)(=O)OC[C@H]1O[C@@H](CCn2nnc(-c3ccccc3)n2)[C@H](O)[C@@H]1O", "values": [{"measurement": "Activity", "setting": "Candida albicans", "value": "inactive"}, {"measurement": "Activity", "setting": "Escherichia coli [1]", "value": "inactive"}, {"measurement": "inhibition at 128 µM", "setting": "[2]", "value": 49.8, "unit": "%"}, {"measurement": "Activity", "setting": "Staphylococcus aureus [3]", "value": "inactive"}, {"measurement": "Ki", "setting": "Leucine--tRNA ligase", "value": 30.9, "unit": "nM"}]}
{"smiles": "CC(C)C[C@H](N)C(=O)NS(=O)(=O)OC[C@H]1OC[C@@H](CCCn2cc(CNCc3ccccc3)nn2)[C@H](O)[C@@H]1O", "values": [{"measurement": "Activity", "setting": "Candida albicans", "value": "inactive"}, {"measurement": "Activity", "setting": "Escherichia coli [1]", "value": "inactive"}, {"measurement": "inhibition at 128 µM", "setting": "[2]", "value": 12.1, "unit": "%"}, {"measurement": "Activity", "setting": "Staphylococcus aureus [3]", "value": "inactive"}, {"measurement": "Ki", "setting": "Leucine--tRNA ligase", "value": 1260, "unit": "nM"}]}
{"smiles": "CC(C)C[C@H](N)C(=O)NS(=O)(=O)OC[C@H]1OC[C@@H](CCCn2cc(-c3cccnc3)nn2)[C@H](O)[C@@H]1O", "values": [{"measurement": "Activity", "setting": "Candida albicans", "value": "inactive"}, {"measurement": "Activity", "setting": "Escherichia coli [1]", "value": "inactive"}, {"measurement": "inhibition at 128 µM", "setting": "[2]", "value": 16.9, "unit": "%"}, {"measurement": "Activity", "setting": "Staphylococcus aureus [3]", "value": "inactive"}, {"measurement": "Ki", "setting": "Leucine--tRNA ligase", "value": 31.6, "unit": "nM"}]}
{"smiles": "CC(C)C[C@H](N)C(=O)NS(=O)(=O)OC[C@H]1OC[C@@H](CCCn2cc(CNC(=O)c3ccccc3)nn2)[C@H](O)[C@@H]1O", "values": [{"measurement": "Activity", "setting": "Candida albicans", "value": "inactive"}, {"measurement": "Activity", "setting": "Escherichia coli [1]", "value": "inactive"}, {"measurement": "Activity", "setting": "Staphylococcus aureus [3]", "value": "inactive"}, {"measurement": "Ki", "setting": "Leucine--tRNA ligase", "value": 31.3, "unit": "nM"}]}
{"smiles": "CCCCCc1ccc(-c2cn(CCC[C@@H]3CO[C@H](COS(=O)(=O)NC(=O)[C@@H](N)CC(C)C)[C@@H](O)[C@H]3O)nn2)cc1", "values": [{"measurement": "Activity", "setting": "Candida albicans", "value": "inactive"}, {"measurement": "Activity", "setting": "Escherichia coli [1]", "value": "inactive"}, {"measurement": "inhibition at 128 µM", "setting": "[2]", "value": 86.1, "unit": "%"}, {"measurement": "Activity", "setting": "Staphylococcus aureus [3]", "value": "inactive"}, {"measurement": "Ki", "setting": "Leucine--tRNA ligase", "value": 5.51, "unit": "nM"}, {"measurement": "IC50", "setting": "[6]", "value": 24700, "unit": "nM"}]}
{"smiles": "CC(C)C[C@H](N)C(=O)NS(=O)(=O)OC[C@H]1OC[C@@H](CCCn2cc(-c3ccc(OC(F)(F)F)cc3)nn2)[C@H](O)[C@@H]1O", "values": [{"measurement": "Activity", "setting": "Candida albicans", "value": "inactive"}, {"measurement": "Activity", "setting": "Escherichia coli [1]", "value": "inactive"}, {"measurement": "inhibition at 128 µM", "setting": "[2]", "value": 27.8, "unit": "%"}, {"measurement": "Activity", "setting": "Staphylococcus aureus [3]", "value": "inactive"}, {"measurement": "Ki", "setting": "Leucine--tRNA ligase", "value": 17.8, "unit": "nM"}]}
{"smiles": "CCCCCCCCc1cn(CCC[C@@H]2CO[C@H](COS(=O)(=O)NC(=O)[C@@H](N)CC(C)C)[C@@H](O)[C@H]2O)nn1", "values": [{"measurement": "Activity", "setting": "Candida albicans", "value": "inactive"}, {"measurement": "Activity", "setting": "Escherichia coli [1]", "value": "inactive"}, {"measurement": "inhibition at 128 µM", "setting": "[2]", "value": 4.26, "unit": "%"}, {"measurement": "Activity", "setting": "Staphylococcus aureus [3]", "value": "inactive"}, {"measurement": "Ki", "setting": "Leucine--tRNA ligase", "value": 52.4, "unit": "nM"}]}
{"smiles": "COc1c(N2C[C@@H]3CCCN[C@@H]3C2)c(F)cc2c(=O)c(C(=O)O)cn(C3CC3)c12", "note": "[MOXIFLOXACIN]", "values": [{"measurement": "IC50", "setting": "[6]", "value": 250, "unit": "nM"}]}
